Consider four compounds from ChEMBL document CHEMBL1124558, “Differential effects of a series of hydroxamic acid derivatives on 5-lipoxygenase and cyclooxygenase from neutrophils and 12-lipoxygenase from platelets and their in vivo effects on inflammation and anaphylaxis” (J Med Chem, 1989).

For experiment [1], the system named is 5-lipoxygenase (Cavia porcellus). The experiment in a line: In vitro inhibitory activity against polymorphonuclear leukocyte 5-lipoxygenase using guinea pig supernatant at 10 uM.
The target in experiment [2] is T1, Polyunsaturated fatty acid 5-lipoxygenase (Homo sapiens) (UniProt P09917).
T1 sequence (whole entry): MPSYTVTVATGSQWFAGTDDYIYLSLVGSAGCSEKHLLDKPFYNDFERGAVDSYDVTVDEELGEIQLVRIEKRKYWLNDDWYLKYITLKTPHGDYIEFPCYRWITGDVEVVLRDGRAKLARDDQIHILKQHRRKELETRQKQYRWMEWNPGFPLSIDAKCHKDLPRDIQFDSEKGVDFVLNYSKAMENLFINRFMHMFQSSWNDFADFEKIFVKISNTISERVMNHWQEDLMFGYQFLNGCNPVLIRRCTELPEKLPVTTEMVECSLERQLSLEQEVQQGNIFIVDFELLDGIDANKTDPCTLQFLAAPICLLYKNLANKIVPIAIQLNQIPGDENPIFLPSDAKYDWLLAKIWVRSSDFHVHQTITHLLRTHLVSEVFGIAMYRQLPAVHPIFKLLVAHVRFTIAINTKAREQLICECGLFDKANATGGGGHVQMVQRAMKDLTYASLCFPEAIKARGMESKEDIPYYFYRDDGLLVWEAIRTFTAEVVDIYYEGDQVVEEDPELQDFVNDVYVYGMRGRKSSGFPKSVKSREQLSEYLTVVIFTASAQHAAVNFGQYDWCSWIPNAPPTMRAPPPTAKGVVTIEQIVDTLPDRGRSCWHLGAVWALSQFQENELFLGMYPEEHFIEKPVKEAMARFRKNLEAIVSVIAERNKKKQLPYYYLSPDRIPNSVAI
The experiment in a line: In vitro inhibitory activity against polymorphonuclear leukocyte 5-lipoxygenase in human cell at 10 uM. In short, it runs like this: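 Human PMNs from venous blood of a healthy volunteer (EDTA) were purified by dextran sedimentation, a Percoll gradient and NH4Cl red-cell lysis (>90% pure). They were held in Ca/Mg PBS with 1 mg/mL glucose and 1 μM indomethacin, then challenged with A23187 (0.8 μM) and [14C]arachidonic acid (4 μM) for 3 min. 5-HETE was measured by TLC and scintillation counting.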

Experiment [3] has as its target T2, Cyclooxygenase (Rattus norvegicus) (UniProt P35355+Q63921). The experiment in a line: In vitro inhibitory activity against rat polymorphonuclear leukocyte Prostaglandin G/H synthase at 30 uM. It counts as protein assay. In short, it runs like this: (§1)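 Homogenate of glycogen-elicited rat peritoneal PMNs in 0.1 M Tris-HCl pH 8.2 with 10 μM NDGA, preincubated 5 min at 37 °C with compound (≤0.1% DMSO). [14C]arachidonic acid (8 μM) added with 4 mM glutathione and epinephrine; 10 min reaction. TxB2 and PGF2α separated by TLC and counted.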

Experiment [4] concerns the target T3, Arachidonate 12-lipoxygenase (Rattus norvegicus) (UniProt Q02759).
T3 sequence (whole entry): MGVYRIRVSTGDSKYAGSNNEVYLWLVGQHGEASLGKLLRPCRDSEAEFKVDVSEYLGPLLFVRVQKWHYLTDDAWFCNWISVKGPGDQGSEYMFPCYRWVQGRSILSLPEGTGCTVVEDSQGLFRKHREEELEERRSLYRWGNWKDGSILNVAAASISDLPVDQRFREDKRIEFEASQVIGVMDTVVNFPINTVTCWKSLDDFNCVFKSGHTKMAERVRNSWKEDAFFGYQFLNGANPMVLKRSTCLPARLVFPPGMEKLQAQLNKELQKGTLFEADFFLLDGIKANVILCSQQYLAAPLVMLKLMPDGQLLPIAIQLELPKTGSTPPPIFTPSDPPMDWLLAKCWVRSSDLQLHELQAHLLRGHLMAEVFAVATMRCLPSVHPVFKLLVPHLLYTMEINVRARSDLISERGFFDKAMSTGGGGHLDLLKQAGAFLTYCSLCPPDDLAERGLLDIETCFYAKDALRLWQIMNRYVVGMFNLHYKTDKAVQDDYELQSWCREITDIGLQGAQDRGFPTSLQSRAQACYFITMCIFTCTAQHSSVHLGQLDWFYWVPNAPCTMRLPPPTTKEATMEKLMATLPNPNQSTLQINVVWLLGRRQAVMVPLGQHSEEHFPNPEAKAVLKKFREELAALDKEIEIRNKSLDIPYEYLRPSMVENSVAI
The experiment can be described thus: In vitro inhibitory activity against rat platelet 12-lipoxygenase at 10 uM. In short, it runs like this:
(§2)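 Cell-free cytosolic 12-lipoxygenase from Sprague-Dawley rat platelets (0.4 mg/mL), preincubated 5 min at 30 °C with compound in DMSO (≤0.1% final), 25 mM Tris pH 7.4, 1 μM indomethacin, 100 μM glutathione; reaction started with 6 μM [14C]arachidonic acid and quenched with citric acid/NDGA after 3 min. 12-HETE isolated by TLC and counted by scintillation; % inhibition, duplicate.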

Experiment [5] has as its target T4, Polyunsaturated fatty acid 5-lipoxygenase (Rattus norvegicus, UniProt P12527).
T4 sequence (P12527 whole entry): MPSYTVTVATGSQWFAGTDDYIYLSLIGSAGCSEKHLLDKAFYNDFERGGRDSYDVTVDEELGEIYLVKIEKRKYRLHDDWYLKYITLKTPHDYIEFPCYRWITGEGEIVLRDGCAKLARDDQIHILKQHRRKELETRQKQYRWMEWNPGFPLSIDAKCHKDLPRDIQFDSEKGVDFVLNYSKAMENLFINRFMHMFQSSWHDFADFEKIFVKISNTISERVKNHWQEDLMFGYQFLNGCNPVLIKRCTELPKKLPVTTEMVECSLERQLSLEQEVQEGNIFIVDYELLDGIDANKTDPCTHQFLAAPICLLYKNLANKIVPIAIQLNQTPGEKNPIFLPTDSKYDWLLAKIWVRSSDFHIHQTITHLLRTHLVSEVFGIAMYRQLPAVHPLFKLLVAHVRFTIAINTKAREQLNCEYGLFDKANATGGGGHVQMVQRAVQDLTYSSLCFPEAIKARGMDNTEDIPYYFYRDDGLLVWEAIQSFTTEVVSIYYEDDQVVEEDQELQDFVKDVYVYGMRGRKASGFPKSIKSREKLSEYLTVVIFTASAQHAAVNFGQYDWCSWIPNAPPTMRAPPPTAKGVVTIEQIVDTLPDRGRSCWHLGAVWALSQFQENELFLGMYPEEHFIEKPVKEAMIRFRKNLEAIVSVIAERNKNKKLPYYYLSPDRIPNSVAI
The experiment in a line: In vitro inhibition of rat polymorphonuclear leukocyte 5-lipoxygenase. In short, it runs like this:
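Intact glycogen-elicited peritoneal PMNs pooled from 4–5 Sprague-Dawley rats (250 g), preincubated 5 min at 30 °C with compound in DMSO (≤0.1% final) plus 1 μM indomethacin. Challenge with [14C]arachidonic acid (4 μM) and A23187 (0.8 μM) for 3 min. Extraction, TLC, 5-HETE by scintillation counting.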

Experiment [6] deals with T3, Arachidonate 12-lipoxygenase (Rattus norvegicus). The experiment can be described thus: In vitro inhibitory activity against rat platelet 12-lipoxygenase at 100 uM. In short, it runs like this:
as §2

Experiment [7] has as its target T5, Polyunsaturated fatty acid 5-lipoxygenase (Homo sapiens, UniProt P09917).
T5 sequence (P09917 whole entry): T1 sequence (whole entry)
The experiment can be described thus: In vitro inhibition of polymorphonuclear leukocyte derived human 5-lipoxygenase. In short, it runs like this: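 PMNs from venous blood of healthy volunteers, isolated by dextran sedimentation and Percoll gradient (>90% pure) and held in Ca/Mg PBS with 1 mg/mL glucose and 1 μM indomethacin. Challenged with calcium ionophore and [14C]arachidonic acid for 3 min. 5-HETE measured by TLC and scintillation counting; IC50 read graphically.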

The subject of experiment [8] is Mus musculus. The experiment in a line: In vivo inhibition of mouse ear inflammation. More on the design: concentration or dose not given beside the values. The experiment is classed as functional. In short, it runs like this: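 Compound or ethanol vehicle applied topically to one ear of male DBA/2J mice 60 min before arachidonic acid (2 mg/ear). […] Groups of 5 mice.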

In experiment [9] the target is T2, Cyclooxygenase (Rattus norvegicus). The experiment in a line: In vitro inhibitory activity against rat polymorphonuclear leukocyte Prostaglandin G/H synthase at 100 uM. The experiment is classed as functional. In short, it runs like this:
(§3)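 Glycogen-elicited peritoneal PMNs from Sprague-Dawley rats were homogenized at 0 °C in 0.1 M Tris-HCl pH 8.2 with 10 μM NDGA. Compound (DMSO ≤0.1%) was preincubated 5 min at 37 °C, then 8 μM [14C]arachidonic acid with 4 mM glutathione and epinephrine was added for 10 min. TxB2 and PGF2α were measured by TLC and scintillation counting.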

The target is the same in experiment [10]. The experiment in a line: In vitro inhibitory activity against rat polymorphonuclear leukocyte Prostaglandin G/H synthase at 10 uM. It counts as protein assay. In short, it runs like this:
as §1

The target of experiment [11] is T6, Cyclooxygenase (Rattus norvegicus, UniProt P35355+Q63921).
T6 sequence (P35355 whole entry): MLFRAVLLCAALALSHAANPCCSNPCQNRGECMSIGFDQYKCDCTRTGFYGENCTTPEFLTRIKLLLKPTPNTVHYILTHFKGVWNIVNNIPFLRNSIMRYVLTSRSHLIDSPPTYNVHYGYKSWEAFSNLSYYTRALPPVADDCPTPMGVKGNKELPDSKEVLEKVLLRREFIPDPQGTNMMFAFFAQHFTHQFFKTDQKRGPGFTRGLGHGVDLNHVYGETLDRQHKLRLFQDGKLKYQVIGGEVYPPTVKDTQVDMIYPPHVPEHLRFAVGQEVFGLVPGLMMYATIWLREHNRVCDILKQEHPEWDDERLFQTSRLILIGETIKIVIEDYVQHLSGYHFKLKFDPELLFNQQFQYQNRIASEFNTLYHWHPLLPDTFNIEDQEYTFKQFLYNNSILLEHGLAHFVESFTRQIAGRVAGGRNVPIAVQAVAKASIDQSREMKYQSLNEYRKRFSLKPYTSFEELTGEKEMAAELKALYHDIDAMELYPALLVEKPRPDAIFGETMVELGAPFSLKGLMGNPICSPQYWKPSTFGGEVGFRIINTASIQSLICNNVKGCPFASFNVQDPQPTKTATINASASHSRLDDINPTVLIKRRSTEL
T6 sequence (Q63921 whole entry): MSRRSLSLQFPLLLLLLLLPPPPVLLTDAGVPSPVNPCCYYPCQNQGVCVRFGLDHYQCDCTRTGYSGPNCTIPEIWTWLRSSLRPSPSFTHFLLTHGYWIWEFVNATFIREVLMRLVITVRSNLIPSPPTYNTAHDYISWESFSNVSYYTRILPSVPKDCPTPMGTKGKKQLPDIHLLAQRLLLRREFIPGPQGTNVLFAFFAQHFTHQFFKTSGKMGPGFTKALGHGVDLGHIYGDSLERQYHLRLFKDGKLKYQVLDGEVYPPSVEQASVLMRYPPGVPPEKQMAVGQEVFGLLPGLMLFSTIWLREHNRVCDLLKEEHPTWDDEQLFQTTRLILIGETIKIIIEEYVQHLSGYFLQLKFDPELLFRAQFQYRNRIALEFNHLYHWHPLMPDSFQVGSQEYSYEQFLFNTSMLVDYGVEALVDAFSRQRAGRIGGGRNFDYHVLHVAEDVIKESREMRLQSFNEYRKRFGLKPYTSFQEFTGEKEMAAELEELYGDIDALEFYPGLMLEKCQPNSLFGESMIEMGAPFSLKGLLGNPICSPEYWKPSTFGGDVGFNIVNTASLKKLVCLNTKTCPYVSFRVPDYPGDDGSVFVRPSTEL
The experiment in a line: In vitro inhibitory activity against rat polymorphonuclear leukocyte cyclooxygenase. The experiment is classed as protein assay. In short, it runs like this: as §3

The species named for experiment [12] is Cavia porcellus. The experiment in a line: Inhibitory activity against Leukotriene-D4 induced contractions. The experiment is classed as functional.
The species named for experiment [13] is Cavia porcellus. The experiment can be described thus: Inhibitory activity against Leukotriene C4 induced contractions. It counts as functional.
For experiment [14], the system named is Cavia porcellus. The experiment in a line: In vivo inhibitory activity against guinea pig systemic anaphylaxis when administered a compound dose (60 mg/kg) perorally. The experiment is classed as functional. As to conditions: po. In short, it runs like this:
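Male Hartley guinea pigs sensitised ip with ovalbumin (2.7 mg/kg) plus LPS adjuvant, then challenged 2 weeks later with 1% ovalbumin aerosol for 30 s. Pretreated with pyrilamine, indomethacin and propranolol 20 min before challenge. Compound given in PEG 400 1 h before challenge.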

The target of experiment [15] is T7, Cysteinyl leukotriene receptor 1 (Cavia porcellus, UniProt Q2NNR5).
T7 sequence (Q2NNR5 whole entry): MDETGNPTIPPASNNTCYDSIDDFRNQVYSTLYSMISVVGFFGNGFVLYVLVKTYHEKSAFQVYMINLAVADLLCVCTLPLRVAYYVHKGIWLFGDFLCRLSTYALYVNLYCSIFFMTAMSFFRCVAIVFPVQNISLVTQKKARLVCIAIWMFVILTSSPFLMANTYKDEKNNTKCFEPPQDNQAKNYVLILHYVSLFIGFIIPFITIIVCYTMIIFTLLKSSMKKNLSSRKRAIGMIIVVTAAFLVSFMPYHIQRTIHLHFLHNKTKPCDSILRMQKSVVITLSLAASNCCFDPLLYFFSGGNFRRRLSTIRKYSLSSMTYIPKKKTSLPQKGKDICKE
The experiment can be described thus: Activity to bind against [3H]LTD4 radioligand in guinea pig.

Experiment [16] has as its target T6, Cyclooxygenase. The experiment can be described thus: In vitro inhibitory activity against polymorphonuclear leukocyte cyclooxygenase. It counts as protein assay. In short, it runs like this:
as §3

For `O=C(Cc1ccc(OCc2ccccc2)cc1)N(Cc1ccccc1)OCc1ccccc1`, the inhibition in [1] was < 10%; in experiment [2], 22%; in [3] it was 24%; in experiment [4], < 10%.
On to `O=C(Cc1ccc(OCc2ccccc2)cc1)N(O)Cc1ccccc1`, for which the results for the half-inhibitory concentration (IC50) in experiment [5] and in [7] were 0.1 µM and 0.12 µM, respectively. Besides, the values for the inhibition in experiment [6] and in experiment [9] were 47% and 32%, respectively. In addition, the Inhibition in experiment [8] stood at 37%.
`CC(c1ccccc1)N(O)C(=O)Cc1ccc(OCc2ccccc2)cc1` (stereo not drawn) yielded an Inhibition in experiment [8] of 47%. Moreover, the inhibition in [10] stood at 38%.
As to `CN(O)C(=O)Cc1ccc(OCc2ccccc2)cc1`, the IC50 in experiment [11] is 9 µM; in experiment [12] it was 5 µM; in experiment [13], 4.2 µM; in [16] it was < 10 µM. This compound also showed an Inhibition in [8] of 65%. Further, the inhibition in vivo at 60 mg/kg in [14] came out at 83%. Further, the Ki in experiment [15] was > 100 µM.

Usually inhibition stands for the share of the control response that was lost under treatment. For orientation: IC50 means the concentration that inhibits the measured activity by half. By Inhibition is commonly meant the relative decrease from the control value, in per cent. In general, inhibition in vivo refers to the relative decrease from the control value, in per cent. What is called Ki is a measure of affinity in units of concentration, obtained from inhibition or displacement.
